Test results from paper PMC12830962 (Nature Communications, 2025).
Ends that are not written are not given here. * marks the point of attachment. Biotin = O=C1N[C@H]2[C@H](CS[C@H]2CCCCC(=O)*)N1; Ahx = NCCCCCC(=O)O

T1: Gal4-PPARα (PPARα-LBD) (Homo sapiens, UniProt Q07869)
T1 sequence (Q07869 239-466 limits assumed): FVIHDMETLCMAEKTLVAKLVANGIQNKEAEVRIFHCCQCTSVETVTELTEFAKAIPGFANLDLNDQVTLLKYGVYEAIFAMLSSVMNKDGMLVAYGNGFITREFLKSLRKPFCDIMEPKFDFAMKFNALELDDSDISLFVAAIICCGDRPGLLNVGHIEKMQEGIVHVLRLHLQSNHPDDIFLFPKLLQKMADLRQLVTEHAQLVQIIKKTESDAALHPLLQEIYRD

T2: His-hPPARγ-LBD (PPARγ2 residues 231–505) (human, UniProt P37231-1 231-505)
T2 sequence (looked up): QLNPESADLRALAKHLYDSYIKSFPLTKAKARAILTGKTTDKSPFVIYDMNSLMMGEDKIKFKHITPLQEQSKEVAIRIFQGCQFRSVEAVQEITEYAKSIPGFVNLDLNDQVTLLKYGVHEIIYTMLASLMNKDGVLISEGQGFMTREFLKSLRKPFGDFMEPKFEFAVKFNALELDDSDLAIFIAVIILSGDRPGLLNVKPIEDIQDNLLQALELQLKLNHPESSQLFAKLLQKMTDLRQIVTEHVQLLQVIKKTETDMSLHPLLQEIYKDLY


Legend:
Gal4-PPARα (PPARα-LBD) = molecular target: T1, Gal4-PPARα (PPARα-LBD); test: Gal4-PPARα LBD::UAS-luciferase reporter cotransfection assay in HEK293T cells; type: cell-based; conditions: 1 μΜ compound
Method in brief: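 HEK293T cells were seeded at 3.3 × 10^6 per 10-cm plate. After 24 h they were PEI-transfected with 8 μg total DNA, Gal4-PPAR LBD plasmid and UAS-luciferase reporter at 1:1. After a further 24 h, cells were replated at 10,000 cells/well in 384-well plates, left 3 h, then given test compound or DMSO for 18 h. Luciferase was read with Britelite Plus.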

[1] = system: human adipocytes from a type 2 diabetic donor (PT5022); test: Glucose uptake assay, adipocytes from type 2 diabetic donor; type: cell-based; conditions: 100 nM insulin
Method in brief: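 Adipocytes from a type 2 diabetic donor were differentiated from preadipocytes and exposed on day 7 to test compound in DMEM with 0.2% BSA for 24 h. Uptake was read by luminescence (Glucose Uptake-Glo).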

[2] = molecular target: T2, His-hPPARγ-LBD (PPARγ2 residues 231–505); test: AlphaScreen or HTRF

PPARα activation compared to that observed with GW7647 treatment (Gal4-PPARα (PPARα-LBD))	binding result [2]	Molecule	insulin-stimulated glucose uptake compared to DMSO [1]
~ 45%		Cc1c(C)n(Cc2cccc(OC(C)(C)C(=O)O)c2)c2ccc(C(=O)N[C@@H](C)c3ccc(C(C)(C)C)cc3)cc12 [SR10171]	significantly enhanced
		CN(CCOc1ccc(CC2SC(=O)NC2=O)cc1)c1ccccn1 (stereo not shown) [Rosi, rosiglitazone]	significantly enhanced
	binds	{Biotin-Ahx}-LTERHKILHRLLQEGSPSD [biotin-Ahx-SRC1-2 coactivator peptide]	
